Experimental data: ChEMBL document CHEMBL1125042, “Hypolipidemic activity of rifamycin derivatives” (J Med Chem, 1990)
Converted amounts (≈) assume the structure as drawn.

Legend:
Staphylococcus aureus = assay: Antibacterial activity against Staphylococcus aureus 10B; assay type: functional
Outline: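 Agar dilution on DST agar with 2-fold drug dilutions. Inoculum of 10⁴ viable S. aureus 10B was taken from liquid-nitrogen stock, thawed 30 min and not subcultured. It was applied by multipoint replicator and incubated overnight at 37 °C. MIC is the lowest concentration inhibiting growth relative to control cultures.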

Rattus norvegicus [1] = assay: Hypolipidemic activity was determined in male rats, and high-density lipoprotein level was determined at 10 mg/kg; assay type: functional
Outline: (§1)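 Male Wistar rats (200–230 g), eight per group, were dosed orally in PEG 400 at 8 a.m. for 4 days, plus a second dose at 4 p.m. on day 4. Rats were fasted 16 h and killed 16 h after the last dose. Sera from pairs of rats were pooled. LDL (up to 1.040 g/cm³) was separated by ultracentrifugation and the HDL infranatant taken. Cholesterol was measured enzymatically. Results are % versus vehicle control, mean ± SEM of four pools, Student's t test.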

Rattus norvegicus [2] = assay: Tested for hypolipidemic activity in male rats, cholesterol was determined in serum at 10 mg/kg; assay type: functional
Outline: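 Groups of eight male Wistar rats (200–230 g) dosed orally in PEG 400, either daily for 7 days (killed 24 h after the last dose) or for 4 days with a second dose on day 4 (killed 16 h later). Fasted 16 h. Paired sera pooled, lipoproteins separated by ultracentrifugation (1.006 and 1.040 g/cm³), HDL taken as the infranatant. Cholesterol measured enzymatically; % vs vehicle, mean ± SEM of four pools.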

Rattus norvegicus [3] = assay: Hypolipidemic activity was determined in male rats, and low-density lipoprotein level was determined at 10 mg/kg; assay type: functional; outline: as §1
Rattus norvegicus [4] = assay: Hypolipidemic activity was determined by measuring the % serum LDL in normal rat at a dose of 30 mg/kg; assay type: functional, organism-based; parameters: dose 30 mg/kg
Outline: (§2)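 Normal male Wistar rats (200–230 g), eight per group, were dosed orally in PEG 400 once daily for 7 days. They were fasted 16 h and killed 24 h after the last dose. Serum from pairs was pooled and LDL/HDL fractions were ultracentrifuged. Cholesterol and triglycerides were measured enzymatically. Results are % versus vehicle control, mean ± SEM of four pools, Student's t test.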

Rattus norvegicus [5] = assay: Hypolipidemic activity was determined by measuring the % serum cholesterol in normal rat at a dose of 10 mg/kg; assay type: functional, organism-based; parameters: dose 10 mg/kg; outline: as §2
Rattus norvegicus [6] = assay: Hypolipidemic activity was determined by measuring the % serum LDL in normal rat at a dose of 3 mg/kg; assay type: functional, organism-based; parameters: dose 3 mg/kg; outline: as §2
Rattus norvegicus [7] = assay: Hypolipidemic activity was determined by measuring the % serum cholesterol in rat at the specified dose of 10 mg/kg; assay type: functional, organism-based; parameters: dose 10 mg/kg
Outline: (§3)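 Male Wistar rats (200–230 g, n=8 per group) were given oral doses in PEG 400 and fasted 16 h before being killed under pentothal. Paired sera were pooled with 0.05% EDTA and 0.01% thimerosal, and LDL/HDL were separated by ultracentrifugation. Cholesterol was measured enzymatically. Results are % versus vehicle control, mean ± SEM of four serum pools, Student's t test.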

Rattus norvegicus [8] = assay: Hypolipidemic activity was determined by measuring the % serum cholesterol in normal rat at a dose of 3 mg/kg; assay type: functional, organism-based; parameters: dose 3 mg/kg; outline: as §2
Rattus norvegicus [9] = assay: Hypolipidemic activity was determined by measuring the % serum triglycerides in hypercholesterolemic RICO rat at a dose of 10 mg/kg; assay type: functional, organism-based; parameters: dose 10 mg/kg
Outline: (§4)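 Genetically hypercholesterolemic RICO rats (Tif:RAI,f,SPF) were dosed orally for 7 days. Sera were collected after a 16 h fast and pooled in pairs. LDL (1.006–1.040 g/cm³) and HDL infranatant were separated by ultracentrifugation. Cholesterol and triglycerides were measured enzymatically. Results are % change versus vehicle control, mean ± SEM of four pools.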

Rattus norvegicus [10] = assay: Hypolipidemic activity was determined by measuring the % serum HDL in normal rat at a dose of 30 mg/kg; assay type: functional, organism-based; parameters: dose 30 mg/kg; outline: as §2
Rattus norvegicus [11] = assay: Hypolipidemic activity was determined by measuring the % serum cholesterol in normal rat at a dose of 30 mg/kg; assay type: functional, organism-based; parameters: dose 30 mg/kg; outline: as §2
Rattus norvegicus [12] = assay: Hypolipidemic activity was determined by measuring the % serum HDL in normal rat at a dose of 10 mg/kg; assay type: functional, organism-based; parameters: dose 10 mg/kg; outline: as §2
Rattus norvegicus [13] = assay: Hypolipidemic activity was determined by measuring the % serum cholesterol in hypercholesterolemic RICO rat at a dose of 30 mg/kg; assay type: functional, organism-based; parameters: dose 30 mg/kg; outline: as §4
Rattus norvegicus [14] = assay: Hypolipidemic activity was determined by measuring the % serum triglycerides in normal rat at a dose of 3 mg/kg; assay type: functional, organism-based; parameters: dose 3 mg/kg; outline: as §2
Rattus norvegicus [15] = assay: Hypolipidemic activity was determined by measuring the % serum triglycerides in hypercholesterolemic RICO rat at a dose of 30 mg/kg; assay type: functional, organism-based; parameters: dose 30 mg/kg; outline: as §4
Rattus norvegicus [16] = assay: Hypolipidemic activity was determined by measuring the % serum HDL-cholesterol in normal rat at the specified dose of 30 mg/kg; assay type: functional, organism-based; parameters: dose 30 mg/kg; outline: as §3
Rattus norvegicus [17] = assay: Hypolipidemic activity was determined by measuring the % serum HDL in hypercholesterolemic RICO rat at a dose of 10 mg/kg; assay type: functional, organism-based; parameters: dose 10 mg/kg; outline: as §4
Rattus norvegicus [18] = assay: Hypolipidemic activity was determined by measuring the % serum LDL in normal rat at a dose of 10 mg/kg; assay type: functional, organism-based; parameters: dose 10 mg/kg; outline: as §2
Rattus norvegicus [19] = assay: Hypolipidemic activity was determined by measuring the % serum LDL-cholesterol in hypercholesterolemic RICO rat at a dose of 30 mg/kg; assay type: functional, organism-based; parameters: dose 30 mg/kg; outline: as §4
Rattus norvegicus [20] = assay: Hypolipidemic activity was determined by measuring the % serum HDL in hypercholesterolemic RICO rat at a dose of 30 mg/kg; assay type: functional, organism-based; parameters: dose 30 mg/kg; outline: as §4
Rattus norvegicus [21] = assay: Hypolipidemic activity was determined by measuring the % serum LDL in normal rat at a dose of 1 mg/kg; assay type: functional, organism-based; parameters: dose 1 mg/kg; outline: as §2
Rattus norvegicus [22] = assay: Hypolipidemic activity was determined by measuring the % serum triglycerides in normal rat at a dose of 30 mg/kg; assay type: functional, organism-based; parameters: dose 30 mg/kg; outline: as §2
Rattus norvegicus [23] = assay: Hypolipidemic activity was determined by measuring the % serum LDL-cholesterol in normal rat at the specified dose of 10 mg/kg; assay type: functional, organism-based; parameters: dose 10 mg/kg; outline: as §3
Rattus norvegicus [24] = assay: Hypolipidemic activity was determined by measuring the % serum HDL in hypercholesterolemic RICO rat at a dose of 3 mg/kg; assay type: functional, organism-based; parameters: dose 3 mg/kg; outline: as §4
Rattus norvegicus [25] = assay: Hypolipidemic activity was determined by measuring the % serum LDL-cholesterol in normal rat at the specified dose of 30 mg/kg; assay type: functional, organism-based; parameters: dose 30 mg/kg; outline: as §3
Rattus norvegicus [26] = assay: Hypolipidemic activity was determined by measuring the % serum triglycerides in normal rat at a dose of 1 mg/kg; assay type: functional, organism-based; parameters: dose 1 mg/kg; outline: as §2
[27] = Inhibitory activity against RNA polymerase was determined; parameters: species or system Escherichia coli
Outline: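 E. coli DNA-dependent RNA polymerase inhibition measured in vitro on ether-extracted, permeabilized E. coli cells.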

Rattus norvegicus [28] = assay: Hypolipidemic activity was determined by measuring the % serum cholesterol in hypercholesterolemic RICO rat at a dose of 10 mg/kg; assay type: functional, organism-based; parameters: dose 10 mg/kg; outline: as §4
Rattus norvegicus [29] = assay: Hypolipidemic activity was determined by measuring the % serum cholesterol in rat at the specified dose of 30 mg/kg; assay type: functional, organism-based; parameters: dose 30 mg/kg; outline: as §3
Rattus norvegicus [30] = assay: Hypolipidemic activity was determined by measuring the % serum HDL in normal rat at a dose of 1 mg/kg; assay type: functional, organism-based; parameters: dose 1 mg/kg; outline: as §2
Rattus norvegicus [31] = assay: Hypolipidemic activity was determined by measuring the % serum HDL-cholesterol in normal rat at the specified dose of 10 mg/kg; assay type: functional, organism-based; parameters: dose 10 mg/kg; outline: as §3
Rattus norvegicus [32] = assay: Hypolipidemic activity was determined by measuring the % serum LDL-cholesterol in hypercholesterolemic RICO rat at a dose of 10 mg/kg; assay type: functional, organism-based; parameters: dose 10 mg/kg; outline: as §4
Rattus norvegicus [33] = assay: Hypolipidemic activity was determined by measuring the % serum LDL-cholesterol in hypercholesterolemic RICO rat at a dose of 3 mg/kg; assay type: functional, organism-based; parameters: dose 3 mg/kg; outline: as §4
Rattus norvegicus [34] = assay: Hypolipidemic activity was determined by measuring the % serum cholesterol in hypercholesterolemic RICO rat at a dose of 3 mg/kg; assay type: functional, organism-based; parameters: dose 3 mg/kg; outline: as §4
Rattus norvegicus [35] = assay: Hypolipidemic activity was determined by measuring the % serum HDL in normal rat at a dose of 3 mg/kg; assay type: functional, organism-based; parameters: dose 3 mg/kg; outline: as §2
Rattus norvegicus [36] = assay: Hypolipidemic activity was determined by measuring the % serum cholesterol in normal rat at a dose of 1 mg/kg; assay type: functional, organism-based; parameters: dose 1 mg/kg; outline: as §2
Rattus norvegicus [37] = assay: Hypolipidemic activity was determined by measuring the % serum triglycerides in hypercholesterolemic RICO rat at a dose of 3 mg/kg; assay type: functional, organism-based; parameters: dose 3 mg/kg; outline: as §4
Rattus norvegicus [38] = assay: Hypolipidemic activity was determined by measuring the % serum triglycerides in normal rat at a dose of 10 mg/kg; assay type: functional, organism-based; parameters: dose 10 mg/kg; outline: as §2

COC1/C=C/OC2(C)Oc3c(C)c(O)c4c(O)c(c(N5CCN(Cc6c(C)cc(C)cc6C)CC5)c(O)c4c3C2=O)NC(=O)/C(C)=C\C=C\C(C)C(=O)C(C)C(O)C(C)C(OC(C)=O)C1C (stereo not drawn)
MIC (Staphylococcus aureus): 64 µg/mL (≈ 70.2 µM)
Activity (Rattus norvegicus [1]): -15%
Activity (Rattus norvegicus [2]): -11%
Activity (Rattus norvegicus [3]): 1%

COC1/C=C/OC2(C)Oc3c(C)c(OC(=O)C(C)(C)C)c4c(c3C2=O)C(=O)C(N2CCN(Cc3c(C)cc(C)cc3C)CC2)=C(C4=O)N(C(=O)C(C)(C)C)C(=O)/C(C)=C\C=C\C(C)C(O)C(C)C(O)C(C)C(OC(C)=O)C1C (stereo not drawn)
MIC (Staphylococcus aureus): 64 µg/mL (≈ 59.2 µM)
Serum LDL-cholesterol (Rattus norvegicus [4]): -51%
Serum cholesterol (Rattus norvegicus [5]): -19%
Serum LDL-cholesterol (Rattus norvegicus [6]): -34%
Serum cholesterol (Rattus norvegicus [7]): -16%
Serum cholesterol (Rattus norvegicus [8]): -4%
Serum triglyceride (Rattus norvegicus [9]): -32%
Serum HDL-cholesterol (Rattus norvegicus [10]): -34%
Serum cholesterol (Rattus norvegicus [11]): -27%
Serum HDL-cholesterol (Rattus norvegicus [12]): -21%
Activity (Rattus norvegicus [1]): -33%
Serum cholesterol (Rattus norvegicus [13]): -50%
Serum triglyceride (Rattus norvegicus [14]): 14%
Serum triglyceride (Rattus norvegicus [15]): -47%
Serum HDL-cholesterol (Rattus norvegicus [16]): -27%
Serum HDL-cholesterol (Rattus norvegicus [17]): -24%
Serum LDL-cholesterol (Rattus norvegicus [18]): -56%
Serum LDL-cholesterol (Rattus norvegicus [19]): -69%
Serum HDL-cholesterol (Rattus norvegicus [20]): -45%
Serum LDL-cholesterol (Rattus norvegicus [21]): -8%
Serum triglyceride (Rattus norvegicus [22]): -22%
Serum LDL-cholesterol (Rattus norvegicus [23]): -26%
Serum HDL-cholesterol (Rattus norvegicus [24]): -6%
Serum LDL-cholesterol (Rattus norvegicus [25]): -68%
Serum triglyceride (Rattus norvegicus [26]): 14%
IC50 [27]: > 100 µg/mL
Serum cholesterol (Rattus norvegicus [28]): -29%
Serum cholesterol (Rattus norvegicus [29]): -33%
Serum HDL-cholesterol (Rattus norvegicus [30]): 0%
Serum HDL-cholesterol (Rattus norvegicus [31]): -11%
Serum LDL-cholesterol (Rattus norvegicus [32]): -53%
Serum LDL-cholesterol (Rattus norvegicus [33]): -35%
Serum cholesterol (Rattus norvegicus [34]): -12%
Serum HDL-cholesterol (Rattus norvegicus [35]): -4%
Activity (Rattus norvegicus [2]): -30%
Serum cholesterol (Rattus norvegicus [36]): -5%
Serum triglyceride (Rattus norvegicus [37]): -11%
Serum triglyceride (Rattus norvegicus [38]): -17%
Activity (Rattus norvegicus [3]): -55%

COC1/C=C/OC2(C)Oc3c(C)c(O)c4c(O)c(c(N5CCN(Cc6c(C)cc(C)cc6C)CC5)c(O)c4c3C2=O)NC(=O)C(C)CCCC(C)C(O)C(C)C(O)C(C)C(OC(C)=O)C1C (stereo not drawn)
MIC (Staphylococcus aureus): 0.2 µg/mL (≈ 0.218 µM)
Activity (Rattus norvegicus [1]): -36%
IC50 [27]: 6.5 µg/mL (≈ 7.08 µM)
Activity (Rattus norvegicus [2]): -40%
Activity (Rattus norvegicus [3]): -59%
